ChEMBL document CHEMBL3997777, “Pterosin Sesquiterpenoids from Pteris cretica as Hypolipidemic Agents via Activating Liver X Receptors” (J Nat Prod, 2016)
Activity calls are given as the source filed them. No cut-off for these calls is given here.

Assays:
[1] = Cytotoxicity against HEK293T cells assessed as cell viability at 10 uM after 24 hrs by MTT assay relative to control; assay type: cell-based, HEK-293T; details: human, read-out: Activity
Method in brief: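 HEK 293T cells in DMEM/10% FBS at 37 °C, 5% CO2, exposed to compounds at 10 μM for 24 h in triplicate. MTT (2.5 mg/mL) added for 4 h, then DMSO. Absorbance read at 492 nm after 20 min shaking. Survival = (A sample − A blank)/(A control − A blank) × 100%.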

[2] = organism: Mus musculus; test: Activation of LXR in mouse 3T3L1 preadipocytes assessed as decrease in triglyceride level up to 10 uM […] measured on day 6 by Oil Red O staining based assay; assay type: cell-based
Method in brief: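 3T3-L1 adipocytes differentiated over 6 days (IBMX/dexamethasone/insulin/biotin for 3 days, then insulin only), compound in DMSO present throughout. Day 6 cells fixed in 4% formaldehyde for 1 h at room temperature, then stained with 0.35% Oil Red O stock diluted 3:2 in water for 30 min at 60 °C. Washed, then imaged at 4× magnification.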

[3] = organism: Mus musculus; test: Activation of LXR in mouse 3T3L1 preadipocytes assessed as decrease in triglyceride level for 3 days measured on day 6; assay type: cell-based
Method in brief: (§1)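 3T3-L1 cells grown in DMEM/10% FBS. Two days post-confluence (day 0), switched to differentiation medium (insulin 2 μg/mL, dexamethasone 100 ng/mL, IBMX 0.5 mM, biotin 10 ng/mL) for 3 days, then insulin-only medium for 3 more days. Compounds in DMSO (<0.1%) present throughout differentiation. Day 6 cells PBS-washed and lysed, TG measured by kit, expressed relative to vehicle; mean ± SD, three independent experiments.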

[4] = biological target: T1, Oxysterols receptor LXR-alpha (Homo sapiens) (UniProt Q13133); test: Activation of human LXRalpha expressed in HEK293 cells co-expressing human RXRalpha at 10 uM after 20 hrs by luciferase reporter gene assay; assay type: cell-based
T1 sequence (whole entry): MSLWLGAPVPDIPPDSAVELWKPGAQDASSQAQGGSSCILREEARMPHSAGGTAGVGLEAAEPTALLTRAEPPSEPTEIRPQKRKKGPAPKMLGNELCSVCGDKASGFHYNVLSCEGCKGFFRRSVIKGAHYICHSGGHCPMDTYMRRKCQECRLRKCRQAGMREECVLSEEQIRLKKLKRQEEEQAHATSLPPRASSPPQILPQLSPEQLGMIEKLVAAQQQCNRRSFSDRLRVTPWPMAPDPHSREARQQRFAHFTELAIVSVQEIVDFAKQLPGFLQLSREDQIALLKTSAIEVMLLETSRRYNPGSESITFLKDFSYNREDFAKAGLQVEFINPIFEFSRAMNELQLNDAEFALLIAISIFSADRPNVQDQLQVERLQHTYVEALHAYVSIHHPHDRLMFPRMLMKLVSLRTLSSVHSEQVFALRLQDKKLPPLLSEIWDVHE
Method in brief: (§2)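 HEK 293T cells seeded at 3 × 10^4/well and attached 12 h. Cotransfected by lipofection with hLXRα or rLXRβ receptor plasmid plus hRXRα, a DR-4 LXRE firefly luciferase reporter and a CMV renilla control. Compounds added 10 h later; 0.1% DMSO vehicle. Luminescence read 20 h after treatment, firefly normalized to renilla, fold over vehicle; mean ± SD, three independent experiments.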

[5] = biological target: T2, Oxysterols receptor LXR-beta (Rattus norvegicus) (UniProt Q62755); test: Activation of rat LXRbeta expressed in HEK293 cells co-expressing human RXRalpha at 10 uM after 20 hrs by luciferase reporter gene assay; assay type: cell-based; method in brief: as §2
T2 sequence (whole entry): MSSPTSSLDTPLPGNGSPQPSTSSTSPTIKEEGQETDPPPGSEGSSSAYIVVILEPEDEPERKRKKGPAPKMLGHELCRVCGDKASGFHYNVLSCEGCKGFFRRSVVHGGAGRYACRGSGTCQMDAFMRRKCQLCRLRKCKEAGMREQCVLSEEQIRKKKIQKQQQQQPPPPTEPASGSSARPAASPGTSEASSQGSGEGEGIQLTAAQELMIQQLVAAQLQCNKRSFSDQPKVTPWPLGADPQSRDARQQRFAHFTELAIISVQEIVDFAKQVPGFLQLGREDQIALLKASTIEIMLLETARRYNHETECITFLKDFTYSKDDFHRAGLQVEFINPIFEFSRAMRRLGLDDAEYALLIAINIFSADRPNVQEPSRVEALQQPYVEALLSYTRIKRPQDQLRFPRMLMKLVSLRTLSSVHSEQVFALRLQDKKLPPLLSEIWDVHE

[6] = organism: Mus musculus; test: Activation of LXR in mouse 3T3L1 preadipocytes assessed as decrease in triglyceride level at 1 to 10 uM for 3 days measured on day 6; assay type: cell-based; method in brief: as §1

Structure (SMILES) | viability at 24 h, 10 µM [1] [%] | also measured
Cc1cc2c(c(C)c1CCO)C(=O)[C@H](C)[C@@H]2O | 100 | 
Cc1c(CCO)c(CO)cc2c1C(=O)[C@H](C)[C@@H]2O | 100 | Activity [2]: Active; Activity [3]: Dose-dependent effect; Activity [4]: Active; Activity [5]: Active
COc1ccc2cc3[n+](cc2c1OC)CCc1cc2c(cc1-3)OCO2 |  | Activity [6]: Active
CC1(C)C[C@@H](O)C[C@]2(C)[C@@H]1[C@H](O)C[C@@]13C[C@@H](CC[C@H]12)[C@](C)(O)C3 | 100 | Activity [2]: Active; Activity [3]: Dose-dependent effect
Cc1cc2c(c(C)c1CCO)C(=O)[C@](C)(O)[C@@H]2O | 100 | 
Cc1cc2c(c(C)c1CCO)C(=O)C(C)(C)[C@@H]2O | 100 | 
Cc1cc2c(c(C)c1CCO)C(=O)[C@](C)(CO)[C@@H]2O | 100 | 
C=C1[C@@H]2CC[C@H]3[C@]4(C)C[C@H](O)CC(C)(C)[C@H]4CC[C@]3(C2)[C@H]1O | 100 | 
Cc1cc2c(c(CO)c1CCO)C(=O)[C@@](C)(O)C2=O | 100 | 
C=C1[C@@H]2CC[C@H]3[C@]4(C)C[C@H](O[C@@H]5O[C@H](CO)[C@@H](O)[C@H](O)[C@H]5O)CC(C)(C)[C@H]4CC[C@]3(C2)[C@H]1O | 100 | 
Cc1cc2c(c(C)c1CCO)C(=O)[C@@](C)(O)[C@@H]2O | 100 | 
Cc1c(CCO)c(CO)cc2c1C(=O)[C@@H](C)[C@@H]2O | 100 | 
Cc1cc2c(c(CO)c1CCO)C(=O)[C@H](C)[C@@H]2O | 100 | 
Cc1cc2c(c(CO)c1CCO)C(=O)[C@@H](C)[C@@H]2O | 100 | 
CC1(C)C[C@@H](O)C[C@]2(C)[C@@H]1[C@H](O)C[C@@]13C[C@@](O)(CC[C@H]12)[C@](C)(O)C3 | 100 | Activity [2]: Active; Activity [3]: Dose-dependent effect
C=C1[C@@H]2CC[C@H]3[C@]4(C)C[C@H](O)CC(C)(C)[C@H]4[C@H](O)C[C@]3(C2)[C@H]1O | 100 | 
Cc1cc2c(c(C)c1CCO[C@@H]1O[C@H](CO)[C@@H](O)[C@H](O)[C@H]1O)C(=O)C(C)(C)[C@H]2O | 100 | 
Cc1cc2c(c(C)c1CCO[C@@H]1O[C@H](CO)[C@@H](O)[C@H](O)[C@H]1O)C(=O)[C@H](C)[C@@H]2O | 100 | 
O=C(O)Cc1cccc(OCCCN(Cc2cccc(C(F)(F)F)c2Cl)CC(c2ccccc2)c2ccccc2)c1 |  | Activity [4]: Active; Activity [5]: Active
Cc1cc2c(c(C)c1CCO[C@@H]1O[C@H](CO)[C@@H](O)[C@H](O)[C@H]1O)C(=O)[C@@H](C)[C@@H]2O | 100 | 
Cc1cc2c(c(CO)c1CCO)C(=O)[C@](C)(CO)[C@@H]2O | 100 | 
CC1(C)C[C@@H](O)C[C@]2(C)[C@@H]1CC[C@@]13C[C@@H](CC[C@@H]21)[C@@](O)(CO)[C@@H]3O | 100 | 
CC1(C)C[C@@H](O[C@@H]2O[C@H](CO)[C@@H](O)[C@H](O)[C@H]2O)C[C@]2(C)[C@@H]1CC[C@@]13C[C@@H](CC[C@H]12)[C@](C)(O)C3 | 100 | 
Cc1cc2c(c(C)c1CCO)C(=O)[C@@H](C)[C@@H]2O | 100 | Activity [2]: Active; Activity [3]: Dose-dependent effect
